In ChEMBL document CHEMBL2086362, “Synthesis and characterization of novel 2-amino-3-benzoylthiophene derivatives as biased allosteric agonists and modulators of the adenosine A(1) receptor” (J Med Chem, 2012) one finds Activity data, which are given here for 16 molecules.

Active and inactive are the calls of the source. No cut-off for these calls is given here.

Assay type in all cases: functional, cell-based
Experiment [1] addresses T1, Adenosine receptor A1 (Homo sapiens) (UniProt P30542).
T1 sequence (whole entry): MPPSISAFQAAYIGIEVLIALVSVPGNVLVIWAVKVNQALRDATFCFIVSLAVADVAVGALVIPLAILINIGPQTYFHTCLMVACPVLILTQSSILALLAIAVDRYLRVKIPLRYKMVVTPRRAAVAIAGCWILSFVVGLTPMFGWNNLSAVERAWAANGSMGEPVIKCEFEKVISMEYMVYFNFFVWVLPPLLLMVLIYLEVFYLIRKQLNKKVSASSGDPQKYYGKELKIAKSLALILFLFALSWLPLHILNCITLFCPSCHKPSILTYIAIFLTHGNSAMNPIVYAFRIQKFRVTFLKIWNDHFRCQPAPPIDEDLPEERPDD
The experiment can be described thus: Agonist activity at human A1 receptor expressed in CHO cells assessed as enhancement of R-PIA mediated ERK1/2 phosphorylation at 10 uM after 5 mins by Alpha-Screen assay. The method, boiled down: (§1)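 Flp-In CHO cells stably expressing human A1R, 30000/well, serum-starved overnight, then 1 U/mL ADA for 30 min. Test compound (3 or 10 μM) added 5 min before an EC50 concentration of R-PIA (determined same day), then a further 5 min at 37 °C. pERK1/2 read by SureFire AlphaScreen. Mean of two to three experiments in triplicate.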
For orientation: Alpha assays give light when donor and acceptor beads are brought close together.

Experiment [2] deals with T1, Adenosine receptor A1 (Homo sapiens). The experiment can be described thus: Agonist activity at human A1 receptor expressed in CHO cells assessed as enhancement of R-PIA mediated ERK1/2 phosphorylation at 3 uM after 5 mins by Alpha-Screen assay. Summed up: as §1
For experiment [3] the target is unchanged. The experiment can be described thus: Agonist activity at human A1 receptor expressed in CHO cells assessed as stimulation of ERK1/2 phosphorylation at 3 to 10 uM after 5 mins by Alpha-Screen assay. The method, boiled down:
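Flp-In CHO cells stably expressing human A1R, serum-starved overnight and pretreated with 1 U/mL ADA for 30 min. Compound (3 and 10 μM) applied alone, 5 min at 37 °C. Intrinsic agonism measured as ERK1/2 phosphorylation by SureFire AlphaScreen, with 3% FBS as positive control. Two to three experiments in triplicate.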

The target is the same in experiment [4]. The experiment can be described thus: Positive allosteric modulation at human A1 receptor expressed in CHO cells assessed as enhancement of R-PIA-mediated inhibition of forskolin-stimulated cAMP accumulation after 30 mins by Alpha-Screen assay. Summed up: (§2)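 Serum-starved CHO-FlpIn hA1R cells were preincubated 30 min in phenol red-free DMEM with 0.1% BSA, 1 U/mL ADA and 500 μM IBMX. They were then treated with 10 μM forskolin plus R-PIA and/or modulator for 30 min at 37 °C, and cAMP was read by AlphaScreen. Data were normalized to 10 μM forskolin and fitted to an operational model of allosterism. Three experiments in duplicate.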
Background: Cyclic AMP is a second messenger, typically raised through Gs and lowered through Gi signalling.

The target is the same in experiment [5]. The experiment can be described thus: Positive allosteric modulation at human A1 receptor expressed in CHO cells assessed as inhibition of forskolin-stimulated cAMP accumulation after 30 mins by Alpha-Screen assay. The method, boiled down: as §2

For `Cc1sc(N)c(C(=O)c2ccc(Cl)c(Cl)c2)c1-c1cc(C(F)(F)F)cc(C(F)(F)F)c1`, the Activity in experiment [1] turned out to be 84%; in experiment [2], 78%.
Turning to `Cc1sc(N)c(C(=O)c2ccc(Cl)cc2)c1-c1cccc(C(F)(F)F)c1`, the Activity in experiment [1] and in experiment [2] was 94% each time. For the same molecule, the outcome in experiment [3] and in experiment [4] was Active.
For `Nc1scc(-c2cc(C(F)(F)F)cc(C(F)(F)F)c2)c1C(=O)c1cccc(C(F)(F)F)c1`, the Activity in experiment [1] is 84%; in experiment [2] it was 90%.
Take `Cc1ccc(C(=O)c2c(-c3cccc(C(F)(F)F)c3)csc2N)cc1`: the Activity in experiment [1] worked out at 83%; in experiment [2], 85%.
Turning to `Cc1sc(N)c(C(=O)c2ccc(Cl)c(Cl)c2)c1-c1cccc(C(F)(F)F)c1`, the Activity in experiment [1] amounted to 75%; in experiment [2] it was 73%.
Turning to `Cc1ccc(C(=O)c2c(N)sc(C)c2-c2cc(C(F)(F)F)cc(C(F)(F)F)c2)cc1`, the Activity came to 80% in experiment [1] and 92% in experiment [2].
On to `Cc1sc(N)c(C(=O)c2cccc(C(F)(F)F)c2)c1-c1cccc(C(F)(F)F)c1`, for which the Activity in experiment [1] is 86%; in experiment [2], 90%.
Consider `Cc1sc(N)c(C(=O)c2ccccc2)c1-c1cccc(C(F)(F)F)c1`, for which the Activity was found to be 73% in experiment [1] and 77% in experiment [2]. Also, the result in experiment [3], in experiment [5] and in experiment [4] was Active.
With `Cc1sc(N)c(C(=O)c2ccc(Cl)cc2)c1-c1cc(C(F)(F)F)cc(C(F)(F)F)c1`, the Activity in experiment [1] stood at 88%; in experiment [2], 84%.
For `Cc1sc(N)c(C(=O)c2ccccc2)c1-c1cc(C(F)(F)F)cc(C(F)(F)F)c1`, the Activity came out at 95% in experiment [1] and 83% in experiment [2].
On the same counts, the results for `Cc1ccc(C(=O)c2c(N)sc(C)c2-c2cccc(C(F)(F)F)c2)cc1` are 90% and 86%.
In the case of `Cc1ccc(C(=O)c2c(-c3cc(C(F)(F)F)cc(C(F)(F)F)c3)csc2N)cc1`, the Activity in experiment [1] was 87%; in experiment [2] it was 86%.
Turning to `Cc1sc(N)c(C(=O)c2cccc(C(F)(F)F)c2)c1-c1cc(C(F)(F)F)cc(C(F)(F)F)c1`, the Activity in experiment [1] and in experiment [2] was 84% throughout.
As to `Nc1scc(-c2cc(C(F)(F)F)cc(C(F)(F)F)c2)c1C(=O)c1ccc(Cl)c(Cl)c1`, the Activity in experiment [1] and in experiment [2] was 90% each time.
Take `Nc1scc(-c2cccc(C(F)(F)F)c2)c1C(=O)c1ccc(Cl)c(Cl)c1`: the Activity in experiment [1] and in experiment [2] was 88% in each case.
Turning to `Nc1scc(-c2cccc(C(F)(F)F)c2)c1C(=O)c1cccc(C(F)(F)F)c1`, the Activity in experiment [1] turned out to be 94%; in experiment [2], 93%.
